# Legend:
# [1] = organism: Rattus norvegicus; experiment: Drug recovery in Sprague-Dawley rat plasma stability experiment; conditions: in vitro
# [2] = Half life in Sprague-Dawley rat at 0.1 mg/kg, iv administered as bolus injection measured under fasted conditions by LC-MS/MS analysis; assay type: ADME, organism-based; set-up: dose 0.1 mg/kg, route intravenous; conditions: in vivo
# [3] = AUC(0 to last) in Sprague-Dawley rat at 10 mg/kg, po administered via gavage measured under fasted conditions by LC-MS/MS analysis; assay type: ADME, organism-based; set-up: time 0 - last, dose 10 mg/kg, route oral; conditions: plasma
# Outline: (§1)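 Fasted male Sprague-Dawley rats (280–330 g) received 0.1, 1, 10 or 30 mg/kg by oral gavage in 50 mM HEPES buffered saline, pH 7.4. Blood drawn at 0.25–24 h into heparin/NEM tubes; plasma analyzed by LC-MS/MS. Cmax taken as observed. AUC by linear trapezoidal rule with extrapolation by λz. Cl/F and Vd/F reported. Mean ± S.D., n = 4–9.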
# [4] = test system: Rattus norvegicus; experiment: Elimination half life in Sprague-Dawley rat at 10 mg/kg, iv by LC-MS/MS analysis; assay type: ADME, organism-based; set-up: dose 10 mg/kg, route intravenous; conditions: in vivo
# Outline: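 Male Sprague-Dawley rats received a single IV dose of either 10 mg/kg parent drug (n = 6) or 5 mg/kg homodisulfide (n = 5), in 50 mM HEPES-buffered saline, pH 7.4. Blood was collected into NEM-containing heparinized tubes for up to 7 days. Parent drug and homodisulfide in plasma were quantified by LC-MS/MS. Terminal t1/2β was calculated as 0.693/λz.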
# [5] = Apparent oral clearance in Sprague-Dawley rat at 1 mg/kg, po administered via gavage measured under fasted conditions by LC-MS/MS analysis; assay type: ADME, organism-based; set-up: dose 1 mg/kg, route oral; conditions: in vivo
# Outline: as §1
# [6] = Phase 1 metabolic stability in monkey liver microsomes assessed as compound remaining at 10 uM measured for 1 hr by LC-MS/MS analysis in absence of cofactors; assay type: ADME, Macaca mulatta; conditions: rhesus monkey, read-out: Stability
# Outline: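 Cofactor-free controls were run for each microsomal incubation: 0.5 mg/ml liver microsomes with 10 µM compound, omitting cofactors, so that cofactor-independent degradation could be measured. Samples were taken up to 1 h, quenched with acetonitrile containing internal standard, and the percent remaining was determined by LC-MS/MS.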
# [7] = Cmax in cynomolgus monkey at 5 mg/kg, po by LC-MS/MS analysis; assay type: ADME, organism-based, Macaca fascicularis; set-up: dose 5 mg/kg, route oral; conditions: in vivo
# Outline: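 Cynomolgus monkeys (n = 3) received a nominal 5 mg/kg dose in 50 mM HEPES, TCEP-treated to prevent disulfide formation. Dosing was either an IV bolus via cephalic or saphenous vein or oral. Arterial cannula blood was collected into NEM-containing heparinized tubes for up to 9 days and analyzed by LC-MS/MS. Noncompartmental analysis gave t1/2 = 0.693/λz and F% = dose-normalized mean AUCinf p.o./i.v. ×100.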
# [8] = AUC(0 to last) in Sprague-Dawley rat at 10 mg/kg, iv by LC-MS/MS analysis; assay type: ADME, organism-based; set-up: time 0 - last, dose 10 mg/kg, route intravenous; conditions: plasma
# Outline: (§2)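 Male Sprague-Dawley rats dosed intravenously at 10 mg/kg (n = 6). Blood sampling extended to 7 days into heparin tubes containing NEM. Plasma assayed for parent and homodisulfide by LC-MS/MS, calibration range 1–5000 ng/ml. Noncompartmental analysis, t1/2 = 0.693/λz. Mean ± S.D.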
# [9] = Tmax in Sprague-Dawley rat at 0.1 mg/kg, po administered via gavage measured under fasted conditions by LC-MS/MS analysis; assay type: ADME, organism-based; set-up: dose 0.1 mg/kg, route oral; conditions: in vivo
# Outline: (§3)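 Jugular-cannulated male Sprague-Dawley rats, 280–330 g, fasted overnight to 4 h post-dose. Single dose in 50 mM HEPES-buffered saline pH 7.4, by oral gavage or as tail-vein i.v. bolus. Blood into heparin/NEM tubes at 0–24 h. Plasma measured by LC-MS/MS; noncompartmental analysis; Tmax observed; Vd = dose/(AUCinf·λz).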
# [10] = Half life in Sprague-Dawley rat at 10 mg/kg, iv administered as bolus injection measured under fasted conditions by LC-MS/MS analysis; assay type: ADME, organism-based; set-up: dose 10 mg/kg, route intravenous; conditions: in vivo
# [11] = AUC(0 to infinity) in Sprague-Dawley rat at 30 mg/kg, iv administered as bolus injection measured under fasted conditions by LC-MS/MS analysis; assay type: ADME, organism-based; set-up: time infinity, dose 30 mg/kg, route intravenous; conditions: plasma
# Outline: (§4)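 Male Sprague-Dawley rats (280–330 g), jugular vein cannulated, fasted overnight until 4 h post-dose. Single tail-vein bolus of 0.1, 1, 10 or 30 mg/kg in 50 mM HEPES buffered saline, pH 7.4. Blood drawn 0–24 h into heparin tubes containing NEM. Plasma quantified by LC-MS/MS after NEM derivatization. Noncompartmental analysis: AUClast by linear trapezoidal rule, Cl = dose/AUC0-∞. Mean ± S.D., n = 4–9.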
# [12] = Primary phase half life in Sprague-Dawley rat at 10 mg/kg, iv by LC-MS/MS analysis; assay type: ADME, organism-based; set-up: dose 10 mg/kg, route intravenous; conditions: in vivo, read-out: alphat1/2 (converted)
# [13] = Cmax in Sprague-Dawley rat at 10 mg/kg, iv by LC-MS/MS analysis; assay type: ADME, organism-based; set-up: dose 10 mg/kg, route intravenous; conditions: in vivo
# Outline: as §2
# [14] = Clearance in Sprague-Dawley rat at 1 mg/kg, iv administered as bolus injection measured under fasted conditions by LC-MS/MS analysis; assay type: ADME, organism-based; set-up: dose 1 mg/kg, route intravenous; conditions: in vivo
# Outline: as §4
# [15] = Cmax in Sprague-Dawley rat brain at 10 mg/kg, po administered as single dose measured per gm of tissue by LC-MS/MS analysis; assay type: ADME, organism-based; set-up: dose 10 mg/kg, route oral
# Outline: (§5)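 Male Sprague-Dawley rats were dosed orally with 10 mg/kg/day, either once or daily for 5 days; n = 4 per group. Blood was taken by cardiac puncture and liver, kidney, brain and sciatic nerve were collected at 0–8 h post-dose. Tissues were homogenized in PBS containing NEM at equal volume per gram. NEM-derivatized analyte was extracted with methanol and quantified by LC-MS/MS (1–5000 ng/ml). Cmax is the observed value.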
# [16] = Tmax in Sprague-Dawley rat at 30 mg/kg, po administered via gavage measured under fasted conditions by LC-MS/MS analysis; assay type: ADME, organism-based; set-up: dose 30 mg/kg, route oral; conditions: in vivo
# Outline: as §3
# [17] = Half life in Sprague-Dawley rat at 30 mg/kg, po administered via gavage measured under fasted conditions by LC-MS/MS analysis; assay type: ADME, organism-based; set-up: dose 30 mg/kg, route oral; conditions: in vivo
# [18] = Apparent volume of distribution in Sprague-Dawley rat at 10 mg/kg, po administered via gavage measured under fasted conditions by LC-MS/MS analysis; assay type: ADME, organism-based; set-up: dose 10 mg/kg, route oral; conditions: in vivo
# Outline: as §1
# [19] = Apparent volume of distribution in Sprague-Dawley rat at 10 mg/kg, po administered via gavage measured under fed conditions by LC-MS/MS analysis; assay type: ADME, organism-based; set-up: dose 10 mg/kg, route oral; conditions: in vivo
# Outline: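 Nonfasted male Sprague-Dawley rats given a single 10 mg/kg oral dose in 50 mM HEPES buffered saline, pH 7.4. Plasma collected 0.25–24 h into heparin/NEM tubes and assayed by LC-MS/MS. Noncompartmental parameters derived, including Cl/F and Vd/F. Mean ± S.D., n = 6–9.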
# [20] = Volume of distribution in Sprague-Dawley rat at 10 mg/kg, iv by LC-MS/MS analysis; assay type: ADME, organism-based; set-up: dose 10 mg/kg, route intravenous; conditions: in vivo
# [21] = Cmax in Sprague-Dawley rat liver at 10 mg/kg, po administered as single dose measured per gm of tissue by LC-MS/MS analysis; assay type: ADME, organism-based; set-up: dose 10 mg/kg, route oral
# Outline: as §5
# [22] = AUC(0 to infinity) in Sprague-Dawley rat at 0.1 mg/kg, iv administered as bolus injection measured under fasted conditions by LC-MS/MS analysis; assay type: ADME, organism-based; set-up: time infinity, dose 0.1 mg/kg, route intravenous; conditions: plasma
# Outline: as §4
smiles,measurement,setting,value
O=C(O)c1cccc(-c2cccc(CCS)c2C(=O)O)c1,Drug recovery,[1],60%
same,half-life,[2],2.3 h
same,AUC(0-t),[3],33400 ng·h/mL
same,beta t1/2,[4],105 h
same,CL/F,[5],5.5 mL/min/kg
same,"remaining at 1 h, 10 µM",[6],> 90%
same,Cmax,[7],10500 ng/mL
same,AUC(0-t),[8],86700 ng·h/mL
same,Tmax,[9],0.83 h
same,half-life,[10],3.55 h
same,AUC(0-inf),[11],204000 ng·h/mL
same,half-life,[12],0.87 h
same,Cmax,[13],57200 ng/mL
same,clearance,[14],0.833 mL/min/kg
same,Cmax,[15],25 ng/g
same,Tmax,[16],1.43 h
same,half-life,[17],3.15 h
same,Vd/F,[18],1.44 L/kg
same,Vd/F,[19],1.09 L/kg
same,Vd,[20],19 L/kg
same,Cmax,[21],453 ng/g
same,AUC(0-inf),[22],1970 ng·h/mL

# — ChEMBL document CHEMBL3526151, “Reversible disulfide formation of the glutamate carboxypeptidase II inhibitor E2072 results in prolonged systemic exposures in vivo” (Drug Metab Dispos, 2012)
